ChEMBL document CHEMBL1122545, “N2-(4-Substituted-2,6-dichlorophenyl)-N1,N1-dimethylformamidines as antihypertensive and diuretic agents” (J Med Chem, 1984)

Legend:
[1] = (§1) Diuretic activity was determined expressed as volume of urine excreted in mL was reported at a dose of 100 mg/Kg; format: ADME; conditions: in vivo
In short: (§2)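 Male SH rats (Okamoto strain), 16 weeks old, dosed orally by gavage with compound dispersed in 3% starch in normal saline at 2 mL/kg. Oral normal saline load, then individual metabolism cages; 0-5 h urine collected, Na+ and K+ measured by flame photometry. Rats redosed at 24 h without the saline load. MABP and HR taken by femoral arterial puncture under local anesthetic 4 h after the second dose.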

Rattus norvegicus [2] = experiment: Diuretic activity was determined in SH rats expressed as K(+) (potassium) excreted in milli equivalents was reported for a duration of 5 hours after administration of a dose of 100 mg/Kg.; format: ADME, organism-based, Urine; conditions: in vivo; in short: as §2
[3] = Diuretic activity was determined expressed as Na+(sodium) excreted in milli equivalents was reported for a duration of 5 hours after administration of a dose of 100 mg/Kg; format: ADME, Urine; conditions: in vivo; in short: as §2
Rattus norvegicus [4] = experiment: Antihypertensive activity determined as heart rate in SH rats, was reported at a dose of 100 mg/Kg; format: functional; in short: as §2
Rattus norvegicus [5] = experiment: Antihypertensive activity in SH rats, and mean arterial blood pressure was reported at a dose of 100 mg/Kg; format: functional, Artery; in short: as §2
Rattus norvegicus [6] = experiment: Diuretic activity was determined in SH rats expressed as K(+) (potassium) excreted in milli equivalents was reported for a duration of 5 hours after administration of a dose of 100 mg/Kg; format: ADME, organism-based, Urine; conditions: in vivo; in short: as §2
[7] = Diuretic activity was determined expressed as Na+(sodium) excreted in milli equivalents was reported for a duration of 5 hours after administration of a dose of 25 mg/Kg; format: ADME, Urine; conditions: in vivo; in short: as §2
[8] = Diuretic activity was determined expressed as volume of urine excreted in mL was reported at a dose of 25 mg/Kg; format: ADME; conditions: in vivo; in short: as §2
Rattus norvegicus [9] = experiment: Diuretic activity was determined in SH rats expressed as K(+) (potassium) excreted in milli equivalents was reported for a duration of 5 hours after administration of a dose of 25 mg/Kg.; format: ADME, organism-based, Urine; conditions: in vivo; in short: as §2
Rattus norvegicus [10] = experiment: Antihypertensive activity determined as heart rate in SH rats, was reported at a dose of 25 mg/Kg; format: functional; in short: as §2
Rattus norvegicus [11] = experiment: Antihypertensive activity in SH rats, and mean arterial blood pressure was reported at a dose of 25 mg/Kg; format: functional, Artery; in short: as §2
Rattus norvegicus [12] = experiment: as §1; format: ADME, organism-based; conditions: in vivo; in short: as §2
Rattus norvegicus [13] = experiment: Diuretic activity was determined in SH rats expressed as K(+) (potassium) excreted in milli euivalents was reported for a duration of 5 hours after administration of a dose of 100 mg/Kg.; conditions: in vivo

**Q.** With `CN(C)/C=N/c1c(Cl)cc(NCc2cccc(F)c2)cc1Cl` as the compound, how does the Diuretic activity [1] read?
**A.** 25 mL

**Q.** And the Diuretic activity (Rattus norvegicus [2])?
**A.** 0.59 m equiv

**Q.** What about the Diuretic activity [3] of the same compound?
**A.** 1.93 m equiv

**Q.** And the HR (Rattus norvegicus [4])?
**A.** 290 beats min-1

**Q.** And the MABP (Rattus norvegicus [5])?
**A.** 120 mmHg

**Q.** With `COc1ccc(CNc2cc(Cl)c(/N=C/N(C)C)c(Cl)c2)cc1F` as the compound, how does the Diuretic activity [1] read?
**A.** 16.8 mL

**Q.** What about the Diuretic activity (Rattus norvegicus [6]) of the same compound?
**A.** 0.43 m equiv

**Q.** What about the Diuretic activity [3] of the same compound?
**A.** 1.15 m equiv

**Q.** And the HR (Rattus norvegicus [4])?
**A.** 320 beats min-1

**Q.** What about the MABP (Rattus norvegicus [5]) of the same compound?
**A.** 113 mmHg

**Q.** For `CN(C)/C=N/c1c(Cl)cc(NCc2ccc(-c3ccccc3)cc2)cc1Cl`, which Diuretic activity [1] is on record?
**A.** 7.3 mL

**Q.** What about the Diuretic activity (Rattus norvegicus [2]) of the same compound?
**A.** 0.5 m equiv

**Q.** What about the Diuretic activity [3] of the same compound?
**A.** 0.46 m equiv

**Q.** What about the HR (Rattus norvegicus [4]) of the same compound?
**A.** 400 beats min-1

**Q.** What about the MABP (Rattus norvegicus [5]) of the same compound?
**A.** 143 mmHg

**Q.** With `CN(C)/C=N/c1c(Cl)cc(NCc2ccc(N(C)C)cc2F)cc1Cl` as the compound, how does the Diuretic activity [7] read?
**A.** 2.26 m equiv

**Q.** And the Diuretic activity [8]?
**A.** 23.5 mL

**Q.** And the Diuretic activity (Rattus norvegicus [9])?
**A.** 0.71 m equiv

**Q.** And the HR (Rattus norvegicus [10])?
**A.** 400 beats min-1

**Q.** And the MABP (Rattus norvegicus [11])?
**A.** 155 mmHg

**Q.** For `CN(C)/C=N/c1c(Cl)cc(NCc2ccccc2O)cc1Cl`, which Diuretic activity [1] is on record?
**A.** 12.3 mL

**Q.** What about the Diuretic activity (Rattus norvegicus [2]) of the same compound?
**A.** 0.68 m equiv

**Q.** What about the Diuretic activity [3] of the same compound?
**A.** 0.72 m equiv

**Q.** And the HR (Rattus norvegicus [4])?
**A.** 340 beats min-1

**Q.** And the MABP (Rattus norvegicus [5])?
**A.** 150 mmHg

**Q.** With `CC(=O)Nc1ccc(CNc2cc(Cl)c(/N=C/N(C)C)c(Cl)c2)cc1` as the compound, how does the Diuretic activity (Rattus norvegicus [2]) read?
**A.** 0.62 m equiv

**Q.** And the Diuretic activity (Rattus norvegicus [12])?
**A.** 9.5 mL

**Q.** And the Diuretic activity [3]?
**A.** 0.66 m equiv

**Q.** And the HR (Rattus norvegicus [4])?
**A.** 340 beats min-1

**Q.** And the MABP (Rattus norvegicus [5])?
**A.** 150 mmHg

**Q.** With `CN(C)/C=N/c1c(Cl)cc(NCc2cccc(Br)c2)cc1Cl` as the compound, how does the Diuretic activity [1] read?
**A.** 19.3 mL

**Q.** What about the Diuretic activity [3] of the same compound?
**A.** 1.9 m equiv

**Q.** And the HR (Rattus norvegicus [4])?
**A.** 350 beats min-1

**Q.** And the MABP (Rattus norvegicus [5])?
**A.** 120 mmHg

**Q.** What about the Diuretic activity (Rattus norvegicus [13]) of the same compound?
**A.** 0.48 m equiv

**Q.** What does the source list for `CN(C)/C=N/c1c(Cl)cc(NCc2cccc(C(F)(F)F)c2)cc1Cl`?
**A.** Diuretic activity [1]: 21.3 mL; Diuretic activity (Rattus norvegicus [2]): 0.5 m equiv; Diuretic activity [3]: 2.04 m equiv; HR (Rattus norvegicus [4]): 420 beats min-1; MABP (Rattus norvegicus [5]): 165 mmHg

**Q.** Which results are given for `CCN(CC)c1ccc(CNc2cc(Cl)c(/N=C/N(C)C)c(Cl)c2)cc1`?
**A.** Diuretic activity [7]: 2.02 m equiv; Diuretic activity [8]: 21.3 mL; Diuretic activity (Rattus norvegicus [9]): 0.71 m equiv; HR (Rattus norvegicus [10]): 400 beats min-1; MABP (Rattus norvegicus [11]): 153 mmHg

**Q.** For `COc1cc(CNc2cc(Cl)c(/N=C/N(C)C)c(Cl)c2)cc(OC)c1OC`, which Diuretic activity [1] is on record?
**A.** 17.5 mL

**Q.** What about the Diuretic activity (Rattus norvegicus [6]) of the same compound?
**A.** 0.57 m equiv

**Q.** And the Diuretic activity [3]?
**A.** 1.4 m equiv

**Q.** What about the HR (Rattus norvegicus [4]) of the same compound?
**A.** 360 beats min-1

**Q.** And the MABP (Rattus norvegicus [5])?
**A.** 138 mmHg

**Q.** For `CN(C)/C=N/c1c(Cl)cc(NCc2ccc(N(C)C)cc2)cc1Cl`, which Diuretic activity [7] is on record?
**A.** 0.55 m equiv

**Q.** And the Diuretic activity [8]?
**A.** 5.5 mL

**Q.** And the Diuretic activity (Rattus norvegicus [9])?
**A.** 0.39 m equiv

**Q.** What about the HR (Rattus norvegicus [10]) of the same compound?
**A.** 450 beats min-1

**Q.** What about the MABP (Rattus norvegicus [11]) of the same compound?
**A.** 171 mmHg

**Q.** Which Diuretic activity [7] does the source give for `CN(C)/C=N/c1c(Cl)cc(NCc2ccc(N(C)C)c(Br)c2)cc1Cl` here?
**A.** 1.18 m equiv

**Q.** What about the Diuretic activity [8] of the same compound?
**A.** 14 mL

**Q.** And the Diuretic activity (Rattus norvegicus [9])?
**A.** 0.77 m equiv

**Q.** And the HR (Rattus norvegicus [10])?
**A.** 420 beats min-1

**Q.** And the MABP (Rattus norvegicus [11])?
**A.** 173 mmHg

**Q.** What does the source list for `CN(C)/C=N/c1c(Cl)cc(NCc2ccc(N(C)C)cc2Br)cc1Cl`?
**A.** Diuretic activity [7]: 1.86 m equiv; Diuretic activity [8]: 19.3 mL; Diuretic activity (Rattus norvegicus [9]): 0.45 m equiv; HR (Rattus norvegicus [10]): 280 beats min-1; MABP (Rattus norvegicus [11]): 115 mmHg

**Q.** With `CN(C)/C=N/c1c(Cl)cc(NCc2cc(Cl)cc(Cl)c2)cc1Cl` as the compound, how does the Diuretic activity [7] read?
**A.** 1.34 m equiv

**Q.** What about the Diuretic activity [8] of the same compound?
**A.** 13.8 mL

**Q.** What about the Diuretic activity (Rattus norvegicus [9]) of the same compound?
**A.** 0.42 m equiv

**Q.** What about the HR (Rattus norvegicus [10]) of the same compound?
**A.** 290 beats min-1

**Q.** And the MABP (Rattus norvegicus [11])?
**A.** 139 mmHg

**Q.** With `COc1ccc(CNc2cc(Cl)c(/N=C/N(C)C)c(Cl)c2)cc1OC` as the compound, how does the Diuretic activity [1] read?
**A.** 8.3 mL

**Q.** What about the Diuretic activity (Rattus norvegicus [6]) of the same compound?
**A.** 0.37 m equiv

**Q.** And the Diuretic activity [3]?
**A.** 0.47 m equiv

**Q.** What about the HR (Rattus norvegicus [4]) of the same compound?
**A.** 410 beats min-1

**Q.** And the MABP (Rattus norvegicus [5])?
**A.** 133 mmHg

**Q.** Which Diuretic activity [1] does the source give for `Clc1cccc(Cl)c1NC1=NCCN1` [CLONIDINE] here?
**A.** 16.4 mL

**Q.** And the HR (Rattus norvegicus [4])?
**A.** 180 beats min-1

**Q.** What about the HR (Rattus norvegicus [10]) of the same compound?
**A.** 220 beats min-1

**Q.** What about the MABP (Rattus norvegicus [5]) of the same compound?
**A.** 102 mmHg

**Q.** And the MABP (Rattus norvegicus [11])?
**A.** 113 mmHg

**Q.** What about the Diuretic activity (Rattus norvegicus [13]) of the same compound?
**A.** 0.16 m equiv

**Q.** What does the source list for `NS(=O)(=O)c1cc2c(cc1Cl)NCNS2(=O)=O` [HYDROCHLOROTHIAZIDE]?
**A.** Diuretic activity [1]: 13.2 mL; Diuretic activity (Rattus norvegicus [2]): 0.65 m equiv; Diuretic activity [3]: 1.63 m equiv; HR (Rattus norvegicus [4]): 436 beats min-1; MABP (Rattus norvegicus [5]): 153 mmHg
